Measured values published in ChEMBL document CHEMBL1151243, “New cytotoxic oleanane-type triterpenoids from the cones of Liquidamber styraciflua” (2004).

Tests used:
Format in all cases: functional
[1] = Cytotoxicity against human RXF631L cells after 48 hrs by SRB assay; settings: RXF 631, 48 h
Summary of the method: (§1)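 Cells plated at suitable density in RPMI 1640 with 5% fetal bovine serum and left overnight to attach, then exposed to compound for 48 h. Growth measured by sulforhodamine B staining. GI50 (50% growth inhibition) computed from percent-growth values.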

[2] = tested on: A549; experiment: Cytotoxicity against human A549 cells after 48 hrs by SRB assay; settings: A549, 48 h; summary of the method: as §1
[3] = tested on: NCI-H23; experiment: Cytotoxicity against human NCI-H23 cells after 48 hrs by SRB assay; settings: NCI-H23, 48 h; summary of the method: as §1
[4] = tested on: NCI-H522; experiment: Cytotoxicity against human NCI-H522 cells after 48 hrs by SRB assay; settings: NCI-H522, 48 h; summary of the method: as §1
[5] = tested on: NCI-H460; experiment: Cytotoxicity against human NCI-H460 cells after 48 hrs by SRB assay; settings: NCI-H460, 48 h; summary of the method: as §1
[6] = tested on: MDA-MB-231; experiment: Cytotoxicity against human MDA-MB-231 cells after 48 hrs by SRB assay; settings: MDA-MB-231, 48 h; summary of the method: as §1
[7] = tested on: OVCAR-8; experiment: Cytotoxicity against human OVCAR8 cells after 48 hrs by SRB assay; settings: OVCAR-8, 48 h; summary of the method: as §1
[8] = Cytotoxicity against human MKN1 cells after 48 hrs by SRB assay; settings: MKN-1, 48 h; summary of the method: as §1
[9] = tested on: SNB-75; experiment: Cytotoxicity against human SNB75 cells after 48 hrs by SRB assay; settings: SNB-75, 48 h; summary of the method: as §1
[10] = tested on: SF-539; experiment: Cytotoxicity against human SF539 cells after 48 hrs by SRB assay; settings: SF-539, 48 h; summary of the method: as §1
[11] = tested on: MKN-7; experiment: Cytotoxicity against human MKN7 cells after 48 hrs by SRB assay; settings: MKN-7, 48 h; summary of the method: as §1
[12] = tested on: U-251; experiment: Cytotoxicity against human U251 cells after 48 hrs by SRB assay; settings: U-251, 48 h; summary of the method: as §1
[13] = tested on: DU-145; experiment: Cytotoxicity against human DU145 cells after 48 hrs by SRB assay; settings: DU-145, 48 h; summary of the method: as §1
[14] = tested on: OVCAR-3; experiment: Cytotoxicity against human OVCAR-3 cells after 48 hrs by SRB assay; settings: OVCAR-3, 48 h; summary of the method: as §1
[15] = tested on: St-4; experiment: Cytotoxicity against human St-4 cells after 48 hrs by SRB assay; settings: St-4, 48 h; summary of the method: as §1
[16] = tested on: MKN-28; experiment: Cytotoxicity against human MKN28 cells after 48 hrs by SRB assay; settings: MKN-28, 48 h; summary of the method: as §1
[17] = tested on: SF-268; experiment: Cytotoxicity against human SF268 cells after 48 hrs by SRB assay; settings: SF-268, 48 h; summary of the method: as §1
[18] = tested on: DMS-273; experiment: Cytotoxicity against human DMS273 cells after 48 hrs by SRB assay; settings: DMS-273, 48 h; summary of the method: as §1
[19] = Cytotoxicity against human HBC5 cells after 48 hrs by SRB assay; settings: HBC5, 48 h; summary of the method: as §1
[20] = tested on: KM12; experiment: Cytotoxicity against human KM12 cells after 48 hrs by SRB assay; settings: KM12, 48 h; summary of the method: as §1
[21] = tested on: MCF7; experiment: Cytotoxicity against human MCF7 cells after 48 hrs by SRB assay; settings: MCF7, 48 h; summary of the method: as §1
[22] = tested on: PC-3; experiment: Cytotoxicity against human PC3 cells after 48 hrs by SRB assay; settings: PC-3, 48 h; summary of the method: as §1
[23] = tested on: DMS-114; experiment: Cytotoxicity against human DMS114 cells after 48 hrs by SRB assay; settings: DMS-114, 48 h; summary of the method: as §1
[24] = tested on: OVCAR-5; experiment: Cytotoxicity against human OVCAR5 cells after 48 hrs by SRB assay; settings: OVCAR-5, 48 h; summary of the method: as §1
[25] = tested on: HCT-15; experiment: Cytotoxicity against human HCT15 cells after 48 hrs by SRB assay; settings: HCT-15, 48 h; summary of the method: as §1
[26] = tested on: SK-OV-3; experiment: Cytotoxicity against human SKOV3 cells after 48 hrs by SRB assay; settings: SK-OV-3, 48 h; summary of the method: as §1
[27] = tested on: MKN-74; experiment: Cytotoxicity against human MKN74 cells after 48 hrs by SRB assay; settings: MKN-74, 48 h; summary of the method: as §1
[28] = Cytotoxicity against human HBC4 cells after 48 hrs by SRB assay; settings: HBC4, 48 h; summary of the method: as §1
[29] = Cytotoxicity against human BSY1 cells after 48 hrs by SRB assay; settings: BSY-1, 48 h; summary of the method: as §1
[30] = tested on: HCT-116; experiment: Cytotoxicity against human HCT116 cells after 48 hrs by SRB assay; settings: HCT-116, 48 h; summary of the method: as §1
[31] = tested on: ACHN; experiment: Cytotoxicity against human ACHN cells after 48 hrs by SRB assay; summary of the method: as §1
[32] = tested on: OVCAR-4; experiment: Cytotoxicity against human OVCAR4 cells after 48 hrs by SRB assay; settings: OVCAR-4, 48 h; summary of the method: as §1
[33] = tested on: LOX IMVI; experiment: Cytotoxicity against human LOXIMVI cells after 48 hrs by SRB assay; summary of the method: as §1
[34] = tested on: HCC 2998; experiment: Cytotoxicity against human HCC2998 cells after 48 hrs by SRB assay; settings: HCC 2998, 48 h; summary of the method: as §1
[35] = tested on: SF-295; experiment: Cytotoxicity against human SF295 cells after 48 hrs by SRB assay; settings: SF-295, 48 h; summary of the method: as §1
[36] = tested on: SNB-78; experiment: Cytotoxicity against human SNB78 cells after 48 hrs by SRB assay; settings: SNB-78, 48 h; summary of the method: as §1
[37] = tested on: HT-29; experiment: Cytotoxicity against human HT-29 cells after 48 hrs by SRB assay; settings: HT-29, 48 h; summary of the method: as §1
[38] = tested on: MKN-45; experiment: Cytotoxicity against human MKN45 cells after 48 hrs by SRB assay; settings: MKN-45, 48 h; summary of the method: as §1
[39] = tested on: NCI-H226; experiment: Cytotoxicity against human NCI-H226 cells after 48 hrs by SRB assay; settings: NCI-H226, 48 h; summary of the method: as §1

CC(=O)OC[C@]12CC[C@@H](O)C(C)(C)C1CC[C@]1(C)[C@@H]2CC=C2[C@@H]3CC(C)(C)CC[C@]3(C(=O)O)CC[C@]21C (some centres undefined)
GI50 [1]: 11.7 µM | GI50 [2]: 4.27 µM | GI50 [3]: 8.51 µM | GI50 [4]: 13.8 µM | GI50 [5]: 13.8 µM | GI50 [6]: 19.5 µM | GI50 [7]: 11.2 µM | GI50 [8]: 11 µM | GI50 [9]: 15.8 µM | GI50 [10]: 6.31 µM | GI50 [11]: 6.61 µM | GI50 [12]: 6.03 µM | GI50 [13]: 13.2 µM | GI50 [14]: 11 µM | GI50 [15]: 9.12 µM | GI50 [16]: 5.62 µM | GI50 [17]: 15.5 µM | GI50 [18]: 6.31 µM | GI50 [19]: 11 µM | GI50 [20]: 5.13 µM | GI50 [21]: 8.32 µM | GI50 [22]: 11.5 µM | GI50 [23]: 13.5 µM | GI50 [24]: 18.2 µM | GI50 [25]: 6.46 µM | GI50 [26]: 20.4 µM | GI50 [27]: 7.76 µM | GI50 [28]: 7.94 µM | GI50 [29]: 10.7 µM | GI50 [30]: 4.57 µM | GI50 [31]: 5.37 µM | GI50 [32]: 10 µM | GI50 [33]: 11.2 µM | GI50 [34]: 28.2 µM | GI50 [35]: 8.71 µM | GI50 [36]: 15.8 µM | GI50 [37]: 3.39 µM | GI50 [38]: 17.8 µM | GI50 [39]: 18.6 µM
